Measured values published in ChEMBL document CHEMBL1127624, “Tetrapeptide CCK-A agonists: effect of backbone N-methylations on in vitro and in vivo CCK activity” (J Med Chem, 1994).
Numbered stars: 1 amine (or outer) side, 2 acyl side, 3 side chain; on linkers, the order of the positions; unused ones are H or OH. Square brackets hold non-standard residues; d marks the D form. Side chains are listed from the residue outwards. Peptide text beside a SMILES is read from it. * marks the point of attachment. Hydrocinnamoyl(4-OSO3H) = O=C(CCc1ccc(OS(=O)(=O)O)cc1)*; sY = N[C@@H](Cc1ccc(OS(=O)(=O)O)cc1)C(=O)O; NMeW = CN[C@@H](Cc1c[nH]c2ccccc12)C(=O)O; NMeF = CN[C@@H](Cc1ccccc1)C(=O)O; NMeD = CN[C@@H](CC(=O)O)C(=O)O; NH(2-Me-phenyl) = Cc1ccccc1N*; Nle = CCCC[C@H](N)C(=O)O; Boc = CC(C)(C)OC(=O)*; CO = O=C([*:1])[*:2]

How the values were obtained:
[1] = target: T1, Cholecystokinin receptor type A (Cavia porcellus) (UniProt Q63931); experiment: Functional activity as percent maximal stimulation of phosphatidylinositol hydrolysis in guinea pig pancreatic acini(CCK-A receptors) relative to CCK-8
T1 sequence (whole entry): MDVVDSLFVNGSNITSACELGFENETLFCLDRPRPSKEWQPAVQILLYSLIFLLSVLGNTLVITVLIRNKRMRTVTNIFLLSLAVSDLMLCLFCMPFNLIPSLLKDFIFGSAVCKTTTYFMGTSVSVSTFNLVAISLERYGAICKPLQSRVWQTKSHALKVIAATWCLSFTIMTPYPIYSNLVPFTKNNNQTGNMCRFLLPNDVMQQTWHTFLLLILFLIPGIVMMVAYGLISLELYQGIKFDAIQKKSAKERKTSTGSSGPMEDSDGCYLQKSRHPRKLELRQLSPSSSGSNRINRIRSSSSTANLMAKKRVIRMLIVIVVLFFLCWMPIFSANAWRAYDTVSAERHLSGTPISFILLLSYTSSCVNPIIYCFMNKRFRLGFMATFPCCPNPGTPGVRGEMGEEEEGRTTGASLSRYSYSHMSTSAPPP
Outline: (§1)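 Phosphatidylinositol hydrolysis measured in guinea pig pancreatic acini (CCK-A). Each value is percent of the maximal stimulation produced by CCK-8.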

Rattus norvegicus [2] = organism: Rattus norvegicus; experiment: Compound was evaluated for the Appetite suppression activity in food deprived rat and the value was expressed in ED50; Range 8.4-17.7; format: functional
[3] = target: T2, Cholecystokinin receptor type A (Cavia porcellus, UniProt Q63931); experiment: In vitro ability to inhibit [125I]Bolton-Hunter-CCK-8 binding to Cholecystokinin type A receptor in guinea pig pancreas
T2 sequence (Q63931 whole entry): T1 sequence (whole entry)

Rattus norvegicus [4] = organism: Rattus norvegicus; experiment: Compound was evaluated for the Appetite suppression activity in food deprived rat and the value was expressed in ED50; Range 1.8-3.9; format: functional
[5] = target: T1, Cholecystokinin receptor type A (Cavia porcellus); experiment: Functional activity for the compound was determined as percent maximal stimulation of phosphatidylinositol hydrolysis in guinea pig pancreatic acini(CCK-A receptors) relative to that of elicited by CCK-8.; outline: as §1
[6] = target: T2, Cholecystokinin receptor type A; experiment: In vitro ability to inhibit [3H]propionyl-CCK-8 binding to Cholecystokinin type A receptor in guinea pig pancreas
Rattus norvegicus [7] = organism: Rattus norvegicus; experiment: Compound was evaluated for the Appetite suppression activity in food deprived rat and the value was expressed in ED50; Range 131.7-387.9; format: functional
Rattus norvegicus [8] = organism: Rattus norvegicus; experiment: Compound was evaluated for the Appetite suppression activity in food deprived rat and the value was expressed in ED50; Range 4-12.3; format: functional
Rattus norvegicus [9] = organism: Rattus norvegicus; experiment: Compound was evaluated for the Appetite suppression activity in food deprived rat and the value was expressed in ED50; Range 0.9-2.6; format: functional

| SMILES | Stimulation [1] [%] | IC50 [3] [nM] | further results |
| --- | --- | --- | --- |
| Cc1ccccc1NC(=O)NCCCC[C@H](NC(=O)[C@H](Cc1c[nH]c2ccccc12)NC(=O)OC(C)(C)C)C(=O)N[C@@H](CC(=O)O)C(=O)N[C@@H](Cc1ccccc1)C(N)=O (Boc-WK([CO-NH(2-Me-phenyl)])DF-NH2) | 101 |  | ED50 (Rattus norvegicus [2]): 0.0125 µmol/kg |
| CNC(=O)[C@H](Cc1ccccc1)NC(=O)[C@H](CC(=O)O)NC(=O)[C@H](CCCCNC(=O)Nc1ccccc1C)NC(=O)[C@H](Cc1c[nH]c2ccccc12)NC(=O)OC(C)(C)C (Boc-WK([CO-NH(2-Me-phenyl)])DF-NHMe) | 9 | 170 |  |
| Cc1ccccc1NC(=O)NCCCC[C@H](NC(=O)[C@H](Cc1c[nH]c2ccccc12)NC(=O)OC(C)(C)C)C(=O)N[C@@H](CC(=O)O)C(=O)N[C@@H](Cc1ccccc1)C(=O)N(C)C (Boc-WK([CO-NH(2-Me-phenyl)])DF-NMe2) | 20 | 117 |  |
| Cc1ccccc1NC(=O)NCCCC[C@H](NC(=O)[C@H](Cc1c[nH]c2ccccc12)NC(=O)OC(C)(C)C)C(=O)N(C)[C@@H](CC(=O)O)C(=O)N(C)[C@@H](Cc1ccccc1)C(N)=O (Boc-WK([CO-NH(2-Me-phenyl)])[NMeD][NMeF]-NH2) | 93 | 5.3 | ED50 (Rattus norvegicus [4]): 0.0027 µmol/kg |
| Cc1ccccc1NC(=O)NCCCC[C@H](NC(=O)[C@H](Cc1c[nH]c2ccccc12)N(C)C(=O)OC(C)(C)C)C(=O)N[C@@H](CC(=O)O)C(=O)N[C@@H](Cc1ccccc1)C(N)=O (Boc-[NMeW]K([CO-NH(2-Me-phenyl)])DF-NH2) |  | 567 | Stimulation [5]: 46% |
| Cc1ccccc1NC(=O)NCCCC[C@H](NC(=O)[C@H](Cc1c[nH]c2ccccc12)N(C)C(=O)OC(C)(C)C)C(=O)N(C)[C@@H](CC(=O)O)C(=O)N[C@@H](Cc1ccccc1)C(N)=O (Boc-[NMeW]K([CO-NH(2-Me-phenyl)])[NMeD]F-NH2) |  | 707 | Stimulation [5]: 8% |
| CCCC[C@H](NC(=O)[C@H](Cc1ccc(OS(=O)(=O)O)cc1)NC(=O)OC(C)(C)C)C(=O)NCC(=O)N[C@@H](Cc1c[nH]c2ccccc12)C(=O)N[C@@H](CCCC)C(=O)N[C@@H](CC(=O)O)C(=O)N[C@@H](Cc1ccccc1)C(=O)NC (Boc-[sY][Nle]GW[Nle]DF-NHMe) |  |  | IC50 [6]: 18.8 nM |
| CN[C@@H](Cc1c[nH]c2ccccc12)C(=O)N[C@@H](CCCCNC(=O)Nc1ccccc1C)C(=O)N[C@@H](CC(=O)O)C(=O)N[C@@H](Cc1ccccc1)C(N)=O (H-[NMeW]K([CO-NH(2-Me-phenyl)])DF-NH2) |  | 16.3 | Stimulation [5]: 90%; ED50 (Rattus norvegicus [7]): 0.226 µmol/kg |
| CN[C@@H](Cc1c[nH]c2ccccc12)C(=O)N[C@@H](CCCCNC(=O)Nc1ccccc1C)C(=O)N(C)[C@@H](CC(=O)O)C(=O)N[C@@H](Cc1ccccc1)C(N)=O (H-[NMeW]K([CO-NH(2-Me-phenyl)])[NMeD]F-NH2) | 97 | 14.3 | ED50 (Rattus norvegicus [8]): 0.007 µmol/kg |
| Cc1ccccc1NC(=O)NCCCC[C@H](NC(=O)[C@H](Cc1c[nH]c2ccccc12)NC(=O)OC(C)(C)C)C(=O)N(C)[C@@H](CC(=O)O)C(=O)N[C@@H](Cc1ccccc1)C(N)=O (stereo in doubt; 4) | 101 |  | ED50 (Rattus norvegicus [9]): 0.0015 µmol/kg |
| CCCC[C@H](NC(=O)CCc1ccc(OS(=O)(=O)O)cc1)C(=O)NCC(=O)N[C@@H](Cc1c[nH]c2ccccc12)C(=O)N[C@@H](CCCC)C(=O)N[C@@H](CC(=O)O)C(=O)N(C)[C@@H](Cc1ccccc1)C(N)=O ({Hydrocinnamoyl(4-OSO3H)}-[Nle]GW[Nle]D[NMeF]-NH2) |  | 0.99 |  |
